Results on 12 compounds are retold here after ChEMBL document CHEMBL1128451, “Synthesis and anti-DNA viral activities in vitro of certain 2,4-disubstituted-7-(2-deoxy-2-fluoro-beta-D-arabinofuranosyl)pyrrolo[2,3-d d pyrimidine nucleosides” (J Med Chem, 1995).

Converted amounts (≈) assume the structure as drawn.

Broadly, the IC50 is the concentration needed to halve the response being measured. Low values mean inhibition by little substance, high ones a need for much substance.

The nature of series [1]: Anti viral activity against 2.2.15 cells (concentration required to reduce the log phase cell growth by 50%). The series is classed as cell-based. Particulars: human, 2.2.15 cells (HepG2-derived); read-out: TC50 (the source's name). Summed up:
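Growing 2.2.15/HepG2 cells at 1.7×10^4/well, subconfluent on collagen-coated plates, given compound dilutions in quadruplicate. Drug medium refreshed every second day. Proliferation read on days 0, 4, 8 and 12; TC50 is the concentration giving 50% inhibition of proliferation after 12 days' exposure. Mean of three or more experiments.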

The subject of series [2] is MRC5. The series is described as follows: Anti HCMV (human cytomegalovirus) activity in MRC-5 cells infected with […] strain of HCMV (plaque reduction assay). The class given is functional, cell-based.
The nature of series [3]: Visual cytotoxicity of stationary MRC-5 cells, median toxic concentration is evaluated by anti HCMV plaque reduction assay performed in MRC-5 cells using the AD169 strain of HCMV. The series is classed as cell-based, MRC5. Particulars: human, read-out: TC50 (the source's name). Summed up: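 Stationary uninfected MRC-5 cells scored visually for cytotoxicity from 0 (none at 20-fold magnification) to 4 (cell sheet nearly destroyed); median toxic concentration reported.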
For orientation: In a plaque reduction assay, fewer plaques than in the control indicate reduced infectivity or spread.

The subject of series [4] is Vero. The series is described as follows: Ability to inhibit the Cytopathic effect of HSV-1 in vero cells. The series is classed as functional, cell-based. Particulars: Chlorocebus sabaeus. A general note: Protection from cytopathic effect is a common read-out in antiviral testing.
The test system of series [5] is Vero. The series is described as follows: Ability to inhibit the Cytopathic effect of HSV-2 in vero cells. The class given is functional, cell-based. Conditions: Chlorocebus sabaeus.
In a further series the test system is HepG2. Put plainly: Ability to inhibit the episomal HBV-DNA in 2.2.15 cells. Particulars: Homo sapiens. The series is classed as functional, cell-based.
Series [6] deals with HFF. Put plainly: Plaque reduction and cytotoxicity performed in HFF cell line Hs 68. The series is classed as functional, cell-based. Particulars: Homo sapiens.
The nature of series [7]: Visual cytotoxicity of […], median toxic concentration is evaluated by plaque reduction assay performed in HFF Cell line Hs 68. Particulars: human. The series is classed as cell-based.
In series [8] the test system is MRC5. Put plainly: Plaque reduction performed using the DHPG- resistant D16 strain of HCMV in MRC-5 cell line. The class given is functional, cell-based. Particulars: Homo sapiens. Summed up: (§1)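 Plaque reduction in MRC-5 cells, grown in MEM(E) with 10% FBS and passaged 1:2, infected with the DHPG-resistant D16 HCMV strain, a viral polymerase mutant. IC50 is the concentration reducing plaques by 50%, derived from a regression line of inhibition versus log concentration. Ganciclovir served as the positive control.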

A short description of series [9]: Anti viral activity against MRC-5 cells (concentration required to reduce the log phase cell growth by 50%). The series is classed as cell-based, MRC5. Conditions: human, read-out: TC50 (the source's name). Summed up: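 Growing MRC-5 cells; growth inhibition measured with the CellTiter 96 aqueous proliferation assay. TC50 is the concentration reducing log-phase cell growth by 50%.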

The nature of series [10]: Visual cytotoxicity of stationary MRC-5 cells, median toxic concentration is evaluated by plaque reduction assay performed in DHPG- resistant D16 strain of HCMV. The series is classed as cell-based, MRC5. Conditions: human, read-out: TC50 (the source's name). In outline:
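Uninfected stationary MRC-5 cells were scored by eye for cytotoxicity, from 0 (none visible at 20-fold magnification) to 4 (cell sheet nearly destroyed). The value is the median toxic concentration.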

A short description of series [11]: Anti viral activity against Vero cells (concentration required to reduce the log phase cell growth by 50%). The class given is cell-based. Conditions: chlorocebus sabaeus, read-out: TC50 (the source's name). Summed up:
(§2)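 Log-phase Vero cells, 5000 cells per assay, exposed to compound for 4 days in quadruplicate. Growth measured by tetrazolium-based (CellTiter 96 aqueous) proliferation read-out; averaged data used to calculate TC50, the concentration reducing cell growth by 50%.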

A short description of series [12]: Visual cytotoxicity of stationary HFF Cell line Hs68, median toxic concentration is evaluated by anti HCMV plaque reduction assay performed in HFF Cell line Hs 68. The class given is cell-based. Conditions: human, read-out: TC50 (the source's name). In outline: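 Stationary uninfected HFF Hs68 cells scored visually for cytotoxicity from 0 (none at 20-fold magnification) to 4 (cell sheet nearly destroyed); median toxic concentration reported.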

A short description of series [13]: Visual cytotoxicity of […], median toxic concentration is evaluated by anti HCMV plaque reduction assay performed in HFF Cell line Hs 68. The series is classed as cell-based. Conditions: human, read-out: TC50 (the source's name).
Series [14] relates to HFF. The series is described as follows: Anti HCMV(human cytomegalovirus) activity in HFF cell line Hs 68 infected with […] strain of HCMV(plaque reduction assay). The class given is functional, cell-based. Summed up:
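HCMV AD169 plaque reduction in diploid human foreskin fibroblast line Hs68, grown in MEM(E) with 10% FBS and passaged 1:2. IC50 is the concentration cutting plaque number by 50%, calculated by linear regression of inhibition against log drug concentration. Values are averages of three or more experiments. Ganciclovir was the positive control.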

The test system of series [15] is HFF. The series is described as follows: Anti HCMV(human cytomegalovirus) activity in MRC-5 cells infected with DHPG-resistant D16 strain of HCMV(plaque reduction assay). The series is classed as functional, cell-based. Summed up: as §1
Series [16] can be described thus: Anti viral activity against vero cells (concentration required to reduce the log phase cell growth by 50%). The series is classed as cell-based. Particulars: chlorocebus sabaeus, read-out: TC50 (the source's name). In outline:
as §2

As to `Nc1nc(N)c2ccn(C3OC(CO)CC3F)c2n1` (stereo unspecified), the GI50 in [1] amounted to 149 µg/mL (≈ 558 µM). Moreover, the concentration for half-maximal inhibition (IC50) was over 100 µg/mL in the series with MRC5 [2], over 100 µg/mL in the series with Vero [4], over 100 µg/mL with Vero [5] and over 30 µg/mL in the series with HepG2. Moreover, the CC50 in series [3] was over 100 µg/mL.

As to `Nc1nc(Cl)c2ccn([C@@H]3O[C@H](CO)[C@@H](O)[C@@H]3F)c2n1`, in the series with MRC5 [2], the concentration for half-maximal inhibition (IC50) is over 100 µg/mL. Further, the CC50 in [3] stood at 32 µg/mL (≈ 106 µM).

`NC1=NC(=S)C2C=CN([C@@H]3O[C@H](CO)[C@@H](O)[C@@H]3F)C2=N1` (stereo partly specified) registered an IC50 in the series with MRC5 [2] of over 50 µg/mL. The CC50 in series [3] is over 50 µg/mL.

Consider `COc1nc(N)nc2c1ccn2[C@@H]1O[C@H](CO)[C@@H](O)[C@@H]1F`, for which the concentration for half-maximal inhibition (IC50) in the series on MRC5 [2] is over 100 µg/mL. Moreover, in series [3], the CC50 was over 100 µg/mL.

On to `Nc1nc(N)c2ccn([C@@H]3O[C@H](CO)[C@@H](O)[C@@H]3F)c2n1`, for which the GI50 worked out at 630 µg/mL (≈ 2220 µM) in series [1] and 11.4 µg/mL (≈ 40.2 µM) in series [9]. Besides, the IC50 was 3.4 µg/mL (≈ 12 µM) in the series with HFF [6]; 3.7 µg/mL (≈ 13.1 µM) in the series on MRC5 [2]; 11 µg/mL (≈ 38.8 µM) in the series on MRC5 [8]; 4.1 µg/mL (≈ 14.5 µM) in the series with Vero [4]; 6.3 µg/mL (≈ 22.2 µM) in the series on Vero [5]; 0.7 µg/mL (≈ 2.47 µM) with HepG2. The CC50 in [7] was over 1000 µg/mL; in series [3] it was over 100 µg/mL; in series [10] it was over 100 µg/mL; in [11], 53 µg/mL (≈ 187 µM).

For `NSc1nc(N)nc2c1ccn2[C@@H]1O[C@H](CO)[C@@H](O)[C@@H]1F`, the IC50 in the series on MRC5 [2] is over 100 µg/mL. Further, in [3], the CC50 was over 100 µg/mL.

On to `Nc1ncc2ccn([C@@H]3O[C@H](CO)[C@@H](O)C3F)c2n1` (stereo partly specified), for which the IC50 in the series on MRC5 [2] was found to be 16 µg/mL (≈ 59.6 µM). Further, in series [3], the CC50 was over 100 µg/mL.

In the series on MRC5 [2], `Nc1nc([SeH])c2ccn([C@@H]3O[C@H](CO)[C@@H](O)[C@@H]3F)c2n1` returned an IC50 of 10 µg/mL (≈ 28.8 µM). Further, the CC50 in series [3] was 178 µg/mL (≈ 513 µM).

With `Nc1nc2c(ccn2[C@@H]2O[C@H](CO)[C@@H](O)[C@@H]2F)c(=O)[nH]1`, the GI50 in [1] is over 100 µg/mL. Also, the 50% inhibitory concentration (IC50) was determined as 51 µg/mL (≈ 179 µM) in the series with MRC5 [2] and 60 µg/mL (≈ 211 µM) in the series on HepG2. Also, in [3], the CC50 was over 100 µg/mL.

Consider `Nc1ncc2c(n1)N([C@@H]1O[C@H](CO)[C@@H](O)[C@@H]1F)CC2`, for which, in the series with MRC5 [2], the IC50 was over 100 µg/mL. Moreover, the CC50 in series [3] stood at 32 µg/mL (≈ 118 µM).

With `Nc1nc2c(ncn2COC(CO)CO)c(=O)[nH]1` [GANCICLOVIR], the CC50 in series [12] is over 1000 µg/mL; in series [13], over 1000 µg/mL; in series [3], over 1000 µg/mL; in [16] it was 270 µg/mL (≈ 1060 µM). For the same compound, the values for the IC50 in the series on HFF [14], in the series on HFF [15] and in the series on MRC5 [2] were 4.4 µg/mL (≈ 17.2 µM), 52 µg/mL (≈ 204 µM) and 3.2 µg/mL (≈ 12.5 µM), respectively. In addition, the GI50 in [9] was over 500 µg/mL.

Consider `Nc1ccn([C@H]2CC[C@@H](CO)O2)c(=O)n1` [ZALCITABINE], for which the GI50 in [1] was 64 µg/mL (≈ 303 µM). In the series with HepG2, this compound yielded a concentration for half-maximal inhibition (IC50) of 2.1 µg/mL (≈ 9.94 µM).
